Tests used:
[1] = tested on: Bovine adrenal capillary endothelial cells (BCECs); assay: Endothelial cell migration assay, BCECs; type: cell-based
Procedure, shortened: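 Bovine adrenal capillary cells (DME, 10% donor calf serum, 1% endothelial mitogen; passage 15) were starved overnight in DME/0.1% BSA. 3 × 10^4 cells/well were attached 2 h at 37°C to a gelatinized membrane in an inverted Boyden chamber, then reinverted. GST–CD36 fusion proteins were preincubated with 2 nM TSP-1, warmed to room temperature, and added to the top wells. Migration to bFGF ran 4 h at 37°C. Migrated cells/10 high-power fields counted; normalized to bFGF minus background.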

[2] = tested on: Human dermal microvascular endothelial cells (HMVECs); assay: Endothelial cell migration assay, HMVECs; type: cell-based; conditions: for inhibition of bFGF-induced HMVEC migration by other CD36 ligands / effect on migration when tested alone: 2 μg/ml
Procedure, shortened: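 Human dermal microvascular cells (passages 6–9) were serum-starved and then migrated in a Boyden chamber 4 h at 37°C toward bFGF. Collagen I, LDL and copper-oxidized LDL were tested at 2 μg/ml, with or without 10 μg/ml anti-CD36 IgG added to both wells. Quadruplicate wells, two experiments. Counts were normalized to bFGF minus control-medium background. Two-tailed t test was run on raw data.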

CD36-transfected HUVECs [3] = assay: Migration assay of CD36-transfected HUVEC clones; type: cell-based, human; conditions: TSP-1 2 nM, bFGF
Procedure, shortened: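 HUVECs at passage 2 were lipofected with a CD36 plasmid (30 μg DNA, 5 h, 37°C) and selected in 100 μg/ml G418. Cloned lines were checked for CD36 by flow cytometry. Clones migrated toward bFGF in a Boyden chamber (4 h, 37°C) with 2 nM TSP-1, with or without 10 μg/ml anti-CD36 antibody OKM-5. Four experiments; normalized to bFGF minus background.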

CD36-transfected HUVECs [4] = assay: Tube formation assay in Matrigel, CD36-transfected HUVECs; type: cell-based, human; conditions: 24 h at 37°C, endogenous TSP-1 expression by clones
endothelial cells [5] = conditions: cited from earlier work
endothelial cells [6] = conditions: in vitro; ref Tolsma et al., 1997; cited from earlier work
endothelial cells [7] = conditions: in vitro; ref Iruela-Arispe et al., 1991; DiPietro et al., 1994; Canfield and Schor, 1995; cited from earlier work
[8] = tested on: neovascularization, rodent cornea; conditions: rodent cornea assay; ref Good et al., 1990; Tolsma et al., 1993; cited from earlier work
[9] = tested on: neovascularization, polyvinyl sponge; conditions: polyvinyl sponge assay; ref Good et al., 1990; Tolsma et al., 1993; cited from earlier work
CD36 null animals = conditions: ref Febbraio, M., O.V. Volpert, N.P. Bouck, and R.L. Silverstein, unpublished data; cited from earlier work
[10] = tested on: Melanoma cells not transfected with CD36; conditions: ref Silverstein et al., 1992; cited from earlier work
CD36 = conditions: cited from earlier work
[11] = tested on: neovascularization in vivo; conditions: ref O'Reilly et al., 1994; cited from earlier work

With Thrombospondin-1 [TSP-1] the “inhibition of bFGF-induced migration by TSP-1, BCEC” value ([1]; TSP-1 2 nM) was “TSP-1 inhibition of bFGF-induced migration”, the “inhibition of bFGF-induced HMVEC migration by TSP-1” value ([2]; TSP-1 2 nM) was “inhibition of bFGF-induced migration of HMVECs by TSP-1” and the “TSP-1 inhibition of migration of CD36-transfected clone 35” value (CD36-transfected HUVECs [3]; clone 35 (very low CD36)) was “refractory to TSP-1 inhibition”. For the same substance, the “TSP-1 inhibition of migration of CD36-transfected clones 31 and 36” value (CD36-transfected HUVECs [3]; clones 31 and 36 (higher CD36)) was “sensitive to TSP-1 inhibition”, the “TSP-1 inhibition of tube formation after CD36 transfection” value (CD36-transfected HUVECs [4]) was “became sensitive to TSP-1 inhibition of both migration and tube formation” and the “concentrations effective in vitro (inhibition of angiogenesis)” value (endothelial cells [5]; ref Good et al., 1990, Tolsma et al., 1993) was “subnanomolar”. For the same substance, the “concentration inhibiting endothelial cell migration (biphasic dose response)” value (endothelial cells [5]; ref Taraboletti et al., 1990, Tolsma et al., 1993, Gao et al., 1996) was “less than 20 nM”, the “concentration inhibiting lumen formation” value (endothelial cells [6]) was “below 20 nM” and the “concentration inhibiting tube formation” value (endothelial cells [7]) was “below 20 nM”. For the same substance, the “prevention of neovascularization in vivo, rodent cornea” value [8] was “able to prevent neovascularization in vivo”, the “prevention of neovascularization in vivo, polyvinyl sponge” value [9] was “able to prevent neovascularization in vivo” and the “inhibition of corneal neovascularization in CD36 null animals” value (CD36 null animals) was “defective in CD36 null animals”. For the same substance, the “TSP-1 binding to melanoma cells not transfected with CD36” value [10] was “do not bind TSP-1” and the “interaction of TSP-1 with CD36 amino acids 93–120” value (CD36; minimal region of CD36, ref Pearce et al., 1995) was “specific, saturable, and reversible manner”.

For Angiostatin, the “inhibition of HMVEC migration by angiostatin” value ([2]; angiostatin 2 μg/ml, bFGF, control inhibitor) is listed as “inhibition of endothelial cell migration by angiostatin”, the “inhibition of endothelial cell migration in vitro by angiostatin” value (endothelial cells [5]; ref Gately et al., 1996) is listed as “well-established inhibitor of endothelial cell migration in vitro” and the “inhibition of corneal neovascularization in CD36 null animals” value (CD36 null animals) is listed as “not by angiostatin is defective in CD36 null animals”. The “inhibition of angiogenesis in vivo by angiostatin” value [11] was “of angiogenesis in vivo”.

For low-density lipoprotein [LDL], the “inhibition of bFGF-induced HMVEC migration by other CD36 ligands” value (“inhibition … by other CD36 ligands” below) [2] is given as “failed to influence HMVEC migration”, the “effect on migration when tested alone” value [2] is given as “no significant effect on migration” and the “binding of unoxidized LDL to CD36” value (CD36; ref Endemann et al., 1993) is given as “unable to bind CD36”.

With “oxidized low-density lipoprotein [OxLDL]” the “inhibition … by other CD36 ligands” value [2] was “inhibited bFGF-induced HMVEC migration”, the “effect on migration when tested alone” value [2] was “no significant effect on migration” and the “concentration below which ineffective at inhibiting migration” value ([2]; bFGF-induced HMVEC migration, data not shown) was “below 0.1 nM”.

In the case of “glutathione-S-transferase [GST, reference compound]”, the “block of TSP-1 inhibition of bFGF-induced migration” value ([1]; TSP-1 2 nM, fusion protein preincubated 2 h at 4°C, migration 4 h at 37°C) is reported as “ineffective”.

With “FP93-120: GST–CD36 fusion protein containing the TSP-1 binding region, amino acids 93–120 (YRVRFLAKENVTQDAEDNTVSFLQPNGA; left off: GST, end not stated, kept) [reference compound]” the “block of inhibition of migration by Col overlap peptide” value ([1]; Col overlap 30 μM, bFGF, fusion protein preincubated 2 h at 4°C) was “blocked the inhibitory effects of Col overlap”.

For “human type I collagen [human collagen I]”, the “inhibition … by other CD36 ligands” value [2] was “inhibited bFGF-induced HMVEC migration” and the “effect on migration when tested alone” value [2] was “no significant effect on migration”.

Source: PMC2141641 (The Journal of Cell Biology, 1997)
